From ChEMBL document CHEMBL4138048, “Synthesis of substituted 2H-benzo[e]indazole-9-carboxylate as a potent antihyperglycemic agent that may act through IRS-1, Akt and GSK-3β pathways” (Medchemcomm, 2017)
Active and inactive are the calls of the source. The calls are words filed in the database; no cut-off is given here.

Test system: L6
Experiment: Stimulation of [3H]2-deoxyglucose uptake in rat L6 cells at 10 uM incubated for 16 hrs by scintillation counting method
Format: functional, cell-based
Outline: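 L6 myotubes incubated with the compound […]; insulin at 100 nM for 20 min served as the positive control. Uptake of ³H-2-deoxyglucose measured and expressed as fold stimulation relative to the control condition.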

| SMILES | Activity |
| --- | --- |
| COC(=O)c1c(S(C)(=O)=O)cc(-c2ccc(F)cc2)c2c1-c1cn(-c3ccccc3)nc1CC2 | inactive |
| COC(=O)c1c(SC)cc(-c2ccc(F)cc2)c2c1-c1cn(-c3ccccc3)nc1CC2 | inactive |
| COC(=O)c1c(SC)cc(-c2ccc(OC)cc2)c2c1-c1cn(-c3ccccc3)nc1CC2 | inactive |
